Values after ≈ are worked out from the molar mass of the structure shown.
How the values were obtained:
Aedes albopictus [1] = assay: Insecticidal activity against Asian tiger mosquito fourth-instar larvae irradiated with 2074 uW/cm'2 UV light for 1.5 hrs; format: functional; settings: light or radiation study
Outline: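 Aedes albopictus fourth-instar larvae from a laboratory colony; acetone-diluted samples (0.4 mL) added to 20 mL dechlorinated water with 30 larvae; 3 h dark incubation, then 1.5 h UV irradiation (300-400 nm, max 365 nm), then 24 h in darkness; mortality from three replications per concentration; LC50 (concentration causing 50% mortality) determined.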

Aedes albopictus [2] = assay: Insecticidal activity against Asian tiger mosquito fourth-instar larvae after 24 hrs in dark; format: functional
Outline: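 Aedes albopictus fourth-instar larvae from a laboratory colony; samples dissolved and serially diluted in acetone, 0.4 mL added to 20 mL dechlorinated water with 30 larvae; held in the dark throughout the trial; mortality read at 24 h, three replications per concentration; LC50 (concentration causing 50% mortality) determined.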

SMILES	LC50 (Aedes albopictus [1]) [µg/mL]	LC50 (Aedes albopictus [2]) [µg/mL]
C/C=C/C#CC#Cc1ccc(C(COC(C)=O)OC(C)=O)s1 (racemic)	0.66 (≈ 2.09 µM)	> 10
C/C=C/C#CC#Cc1ccc(C(O)CO)s1 (racemic)	4.2 (≈ 18.1 µM)	> 10
C/C=C/C#CC#Cc1ccc(CO)s1	0.3 (≈ 1.48 µM)	> 10
C/C=C/C#CC#Cc1ccc(C(O)CCl)s1 (racemic) [XANTHOPAPPIN B]	0.53 (≈ 2.11 µM)	5.1 (≈ 20.3 µM)
C/C=C/C#CC#Cc1cccs1 [XANTHOPAPPIN A]	0.71 (≈ 4.12 µM)	> 10
C/C=C/C#CC#Cc1ccc(C(=O)C(O)(CC(C)=O)c2ccc(C#CC#C/C=C/C)s2)s1 (racemic) [XANTHOPAPPIN C]	0.95 (≈ 2.08 µM)	> 10

— ChEMBL document CHEMBL1158046, “Photoactivated insecticidal thiophene derivatives from Xanthopappus subacaulis” (2006)
